ChEMBL document CHEMBL1255526, “Fused tricyclic pyrrolizinones that exhibit pseudo-irreversible blockade of the NK1 receptor” (Bioorg Med Chem Lett, 2010)

What was measured:
[1] = Half life in rat; assay type: ADME, organism-based; settings: in vivo
Substance-P receptor [2] = target: T1, Substance-P receptor (Homo sapiens, UniProt P25103); assay: Displacement of [125I]substance P from human NK1 receptor expressed in CHO cells in presence of 50% dog serum; assay type: cell-based
How it was run: (§1)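 Radioligand binding: [125I]substance P displaced from human NK1 receptor expressed in CHO cells; IC50 determined. Also run with 50% serum added (human, dog, rhesus, rat or gerbil) to measure the serum shift.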

[3] = Half life in dog; assay type: ADME, organism-based, Canis lupus familiaris; settings: in vivo
Meriones unguiculatus [4] = species on record: Meriones unguiculatus; assay: Inhibition of GR-73632-induced foot tapping in Mongolian gerbil after 1 hr; assay type: functional; settings: read-out: ID50 (the source's name)
How it was run: (§2)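 Gerbils given antagonist at the dose and pretreatment time shown (1 mg/kg at 1 h, 3 mg/kg at 24 h); foot tapping then induced with the NK1 agonist GR73632. Read-out is % inhibition of tapping; ED50 or ID50 from dose–response.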

Substance-P receptor [5] = target: T1, Substance-P receptor; assay: Displacement of [125I]substance P from human NK1 receptor expressed in CHO cells in presence of 50% mongolian gerbil serum; assay type: cell-based; how it was run: as §1
[6] = target: T2, PXR (nuclear receptor subfamily 1 group I member 2) (Homo sapiens, UniProt O75469); assay: Inhibition of human PXR induction at 10 uM
T2 sequence (O75469 whole entry): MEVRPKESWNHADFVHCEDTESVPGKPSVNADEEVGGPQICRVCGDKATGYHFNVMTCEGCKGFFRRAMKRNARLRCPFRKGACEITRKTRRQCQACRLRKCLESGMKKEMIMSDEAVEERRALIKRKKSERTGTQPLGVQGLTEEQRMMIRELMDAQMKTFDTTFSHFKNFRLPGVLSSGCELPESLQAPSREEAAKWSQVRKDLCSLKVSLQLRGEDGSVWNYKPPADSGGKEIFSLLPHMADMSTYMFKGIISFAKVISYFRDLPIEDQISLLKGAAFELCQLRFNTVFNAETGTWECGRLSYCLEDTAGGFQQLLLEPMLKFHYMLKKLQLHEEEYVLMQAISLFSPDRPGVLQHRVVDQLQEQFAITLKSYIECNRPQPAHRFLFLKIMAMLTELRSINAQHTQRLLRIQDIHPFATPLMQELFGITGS
How it was run: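 Human PXR induction measured at 10 µM compound, expressed as % of maximal induction.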

[7] = target: T3, Nuclear receptor subfamily 1 group I member 2 (Homo sapiens, UniProt O75469); assay: Inhibition of human PXR induction
T3 sequence (O75469 whole entry): T2 sequence (O75469 whole entry)

Meriones unguiculatus [8] = assay: Inhibition of GR-73632-induced foot tapping in Mongolian gerbil at 3 mg/kg after 24 hrs; assay type: functional; how it was run: as §2
Cytochrome P450 3A4 = Cytochrome P450 3A4 (Homo sapiens, UniProt P08684); assay: Inhibition of CYP3A4; assay type: ADME
[9] = Mean residence time in rat; assay type: ADME, organism-based; settings: in vivo
Substance-P receptor [10] = target: T1, Substance-P receptor; assay: Antagonist activity at human recombinant NK1 receptor expressed in CHO cells assessed as remaining substance P level at 100 nM after 30 mins by [H3]-inositol phosphate release assay; assay type: functional, cell-based
How it was run: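 CHO cells with recombinant human NK1 receptor, 2.5 × 10⁴ per well, plated overnight, then prelabelled overnight at 37 °C with [3H]-myo-inositol (10–25 Ci/mmol) in inositol-free medium with 0.02% BSA. LiCl 10 mM in HEPES-buffered inositol-free DMEM, 15 min. Antagonist at 100 nM or DMSO for 30 min, then substance P for 30 min. Stopped with formic acid. [3H]-inositol phosphate captured on yttrium silicate SPA beads, 2 h. Reported as % substance P response remaining.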

[11] = Plasma clearance in dog; assay type: ADME, organism-based, Canis lupus familiaris
[12] = Ratio of drug level in brain to plasma in Mongolian gerbil; assay type: ADME, Meriones unguiculatus; settings: read-out: BPR
[13] = Binding affinity to potassium channel IKr
Substance-P receptor [14] = target: T1, Substance-P receptor; assay: Displacement of [125I]substance P from human NK1 receptor expressed in CHO cells in presence of 50% rat serum; assay type: cell-based; how it was run: as §1
[15] = Plasma clearance in rat; assay type: ADME, organism-based
[16] = Binding affinity to calcium channel
How it was run: (§3)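 Ion channel binding assay; IC50 values calculated for sodium channel and for calcium channel (Dlz site).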

[17] = Metabolic stability in rhesus monkey microsomes assessed as compound remaining after 60 mins; assay type: ADME, Macaca mulatta, Microsome; settings: read-out: Stability
How it was run: (§4)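 Compound incubated 60 min with liver microsomes from human, dog, rat or rhesus; % parent remaining measured.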

[18] = Metabolic stability in human microsomes assessed as compound remaining after 60 mins; assay type: ADME, Microsome; settings: read-out: Stability; how it was run: as §4
[19] = Oral bioavailability in rat; assay type: ADME, organism-based; settings: in vivo
[20] = Metabolic stability in rat microsomes assessed as compound remaining after 60 mins; assay type: ADME, Microsome; settings: read-out: Stability; how it was run: as §4
Meriones unguiculatus [21] = species on record: Meriones unguiculatus; assay: Inhibition of GR-73632-induced foot tapping in Mongolian gerbil after 24 hrs; assay type: functional; how it was run: as §2
Substance-P receptor [22] = target: T1, Substance-P receptor; assay: Displacement of [125I]substance P from human NK1 receptor expressed in CHO cells in presence of 50% rhesus monkey serum; assay type: cell-based; how it was run: as §1
Substance-P receptor [23] = target: T1, Substance-P receptor; assay: Displacement of [125I]substance P from human NK1 receptor expressed in CHO cells; assay type: cell-based; how it was run: as §1
Substance-P receptor [24] = target: T1, Substance-P receptor; assay: Displacement of [125I]substance P from human NK1 receptor expressed in CHO cells in presence of 50% human serum; assay type: cell-based; how it was run: as §1
[25] = Volume of distribution in rat; assay type: ADME, organism-based; settings: in vivo
Cytochrome P450 2D6 = Cytochrome P450 2D6 (Homo sapiens, UniProt P10635); assay: Inhibition of CYP2D6; assay type: ADME
[26] = Binding affinity to sodium channel; how it was run: as §3
Cytochrome P450 2C9 = Cytochrome P450 2C9 (Homo sapiens, UniProt P11712); assay: Inhibition of CYP2C9; assay type: ADME
[27] = Metabolic stability in dog microsomes assessed as compound remaining after 60 mins; assay type: ADME, Canis lupus familiaris, Microsome; settings: read-out: Stability; how it was run: as §4

T1 sequence (P25103 whole entry): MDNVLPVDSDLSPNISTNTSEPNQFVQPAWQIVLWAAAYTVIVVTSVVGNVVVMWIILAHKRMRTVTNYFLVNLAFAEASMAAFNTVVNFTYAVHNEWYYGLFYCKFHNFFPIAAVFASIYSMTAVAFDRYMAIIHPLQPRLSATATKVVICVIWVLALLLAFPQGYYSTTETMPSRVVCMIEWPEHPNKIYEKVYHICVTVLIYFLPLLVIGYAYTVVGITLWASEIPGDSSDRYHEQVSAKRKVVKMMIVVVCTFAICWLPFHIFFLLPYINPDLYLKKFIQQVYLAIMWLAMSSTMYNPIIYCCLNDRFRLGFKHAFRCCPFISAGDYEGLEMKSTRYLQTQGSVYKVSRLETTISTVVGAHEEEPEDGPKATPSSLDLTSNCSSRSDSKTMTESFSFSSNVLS
Chain of Cytochrome P450 2C9 (P11712 whole entry): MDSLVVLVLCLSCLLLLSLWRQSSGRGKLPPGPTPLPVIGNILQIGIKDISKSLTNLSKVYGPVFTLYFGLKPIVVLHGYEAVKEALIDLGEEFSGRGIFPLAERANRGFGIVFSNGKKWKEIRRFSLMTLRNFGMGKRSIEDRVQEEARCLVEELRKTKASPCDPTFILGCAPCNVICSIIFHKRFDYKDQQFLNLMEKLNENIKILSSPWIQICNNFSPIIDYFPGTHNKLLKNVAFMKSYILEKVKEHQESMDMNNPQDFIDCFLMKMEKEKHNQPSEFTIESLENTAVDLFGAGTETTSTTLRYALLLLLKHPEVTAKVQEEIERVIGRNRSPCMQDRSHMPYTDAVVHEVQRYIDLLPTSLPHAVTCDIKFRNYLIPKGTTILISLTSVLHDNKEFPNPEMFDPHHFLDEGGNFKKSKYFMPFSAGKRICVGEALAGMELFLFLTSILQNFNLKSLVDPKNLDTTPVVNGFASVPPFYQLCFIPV
Chain of Cytochrome P450 3A4 (P08684 whole entry): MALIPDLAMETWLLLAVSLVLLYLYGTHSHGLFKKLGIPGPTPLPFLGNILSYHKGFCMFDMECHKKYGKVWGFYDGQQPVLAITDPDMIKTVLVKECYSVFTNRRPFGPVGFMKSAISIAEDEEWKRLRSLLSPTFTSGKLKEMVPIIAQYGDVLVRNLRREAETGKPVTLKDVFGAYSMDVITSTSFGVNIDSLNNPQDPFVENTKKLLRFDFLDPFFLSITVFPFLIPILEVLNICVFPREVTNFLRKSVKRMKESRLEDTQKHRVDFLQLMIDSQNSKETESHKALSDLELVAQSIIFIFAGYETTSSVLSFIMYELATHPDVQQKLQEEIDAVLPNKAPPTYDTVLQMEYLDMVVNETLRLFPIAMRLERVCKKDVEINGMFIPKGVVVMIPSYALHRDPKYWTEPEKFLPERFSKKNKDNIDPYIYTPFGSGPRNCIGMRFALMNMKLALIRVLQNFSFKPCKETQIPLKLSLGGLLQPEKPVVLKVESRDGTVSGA
Chain of Cytochrome P450 2D6 (P10635 whole entry): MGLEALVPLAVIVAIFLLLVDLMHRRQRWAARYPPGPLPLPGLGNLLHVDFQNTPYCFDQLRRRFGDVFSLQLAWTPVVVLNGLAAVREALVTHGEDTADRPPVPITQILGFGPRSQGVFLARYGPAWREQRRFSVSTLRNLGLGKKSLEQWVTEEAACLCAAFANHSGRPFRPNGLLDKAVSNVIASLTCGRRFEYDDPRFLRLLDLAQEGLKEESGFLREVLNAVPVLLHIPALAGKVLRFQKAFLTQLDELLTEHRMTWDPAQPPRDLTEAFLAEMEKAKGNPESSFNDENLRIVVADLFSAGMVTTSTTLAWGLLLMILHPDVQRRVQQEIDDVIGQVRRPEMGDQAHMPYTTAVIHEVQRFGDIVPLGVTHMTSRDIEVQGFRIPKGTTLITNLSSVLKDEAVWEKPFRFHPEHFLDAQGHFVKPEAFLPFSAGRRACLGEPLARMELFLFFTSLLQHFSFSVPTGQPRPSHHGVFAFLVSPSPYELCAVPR

## C[C@@H](O[C@H]1CN2C(=O)[C@H]3C[C@@](C)(O)C[C@H]3[C@H]2[C@@H]1c1ccc(F)cc1)c1cc(C(F)(F)F)cc(C(F)(F)F)c1
[1]
  half-life: 14.6 h
Substance-P receptor [2]
  IC50: 1.5 nM
[3]
  half-life: 58 h
Meriones unguiculatus [4]
  ED50: 0.02 mg/kg
Substance-P receptor [5]
  IC50: 1.9 nM
[6]
  Emax at 10 µM: 37%
[7]
  IC50: 8400 nM
Meriones unguiculatus [8]
  inhibition in vivo at 3 mg/kg: 100%
Cytochrome P450 3A4
  IC50: 22700 nM
[9]
  MRT: 4.67 h
Substance-P receptor [10]
  Activity: 3%
[11]
  clearance: 0.03 L/h/kg
[12]
  Kp: 0.5
[13]
  IC50: 2470 nM
Substance-P receptor [14]
  IC50: 0.4 nM
[15]
  clearance: 0.194 L/h/kg
[16]
  IC50: > 10000 nM
[17]
  remaining at 1 h: 99%
[18]
  remaining at 1 h: 96%
[19]
  bioavailability: 88.8%
[20]
  remaining at 1 h: 96%
Meriones unguiculatus [21]; read-out: ED50
  ED50: 0.02 mg/kg
Meriones unguiculatus [21]; read-out: ID50 (the source's name)
  ED50: 0.02 mg/kg
Substance-P receptor [22]
  IC50: 0.4 nM
Substance-P receptor [23]
  IC50: 0.061 nM
Substance-P receptor [24]
  IC50: 0.7 nM
[25]
  Vd: 4.03 L/kg
Cytochrome P450 2D6
  IC50: 17400 nM
[26]
  IC50: > 10000 nM
Cytochrome P450 2C9
  IC50: 43100 nM
[27]
  remaining at 1 h: 90%
